Results on 49 compounds are retold here after ChEMBL document CHEMBL4406806, “Design, Synthesis, and Characterization of Ogerin-Based Positive Allosteric Modulators for G Protein-Coupled Receptor 68 (GPR68)” (J Med Chem, 2019).

What all share (format): functional, cell-based
Test [1] concerns the target G-protein coupled receptor 68 (Homo sapiens) (UniProt Q15743). The test is described as follows: Positive allosteric modulation of human GPR68 expressed in HEK293T cells co-expressing Gs assessed as stimulation of proton-mediated cAMP production by measuring allosteric index in HBSS buffer containing pH 6.8 to 8.2 HEPES/pH 8.3 to 8.6 TAPS measured after 20 to 30 mins in presence of PDE inhibitor Ro 20-1724 by luciferase-glo reporter gene assay. The essentials:
(§1)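 Transient co-transfection of HEK293T with receptor and GloSensor plasmids using PEI, overnight, then replated in DMEM + 1% dFBS for 6–24 h. Luciferin 3.5 mM loaded for 1 h at 37 °C in HBSS/20 mM TAPS, pH 8.40. Proton series: Ca/Mg-free HBSS with MES (pH 5.60–6.70), HEPES (6.80–8.20) or TAPS (8.30–8.60), plus 10 μM Ro 20-1724. BSA 1 mg/mL added where solubility required. Luminescence read at 20–30 min. At least six 16-point proton curves across modulator concentrations, quadruplicate, ≥3 independent assays.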
(Changes in cAMP serve as a functional read-out for many G protein-coupled receptors.)

For test [2] the target is unchanged. The test is described as follows: Positive allosteric modulation of human GPR68 expressed in HEK293T cells co-expressing Gs assessed as stimulation of proton-mediated cAMP production by measuring allosteric affinity cooperativity in HBSS buffer containing pH 6.8 to 8.2 HEPES/pH 8.3 to 8.6 TAPS measured after 20 to 30 mins in presence of PDE inhibitor Ro 20-1724 by luciferase-glo reporter gene assay. The essentials:
as §1

Test [3] shares this target. Briefly: Positive allosteric modulation of human GPR68 expressed in HEK293T cells co-expressing Gs assessed as stimulation of proton-mediated cAMP production by measuring efficacy cooperativity in HBSS buffer containing pH 6.8 to 8.2 HEPES/pH 8.3 to 8.6 TAPS measured after 20 to 30 mins in presence of PDE inhibitor Ro 20-1724 by luciferase-glo reporter gene assay. Put shortly:
as §1

G-protein coupled receptor 68 (Homo sapiens), sequence (Q15743 whole entry): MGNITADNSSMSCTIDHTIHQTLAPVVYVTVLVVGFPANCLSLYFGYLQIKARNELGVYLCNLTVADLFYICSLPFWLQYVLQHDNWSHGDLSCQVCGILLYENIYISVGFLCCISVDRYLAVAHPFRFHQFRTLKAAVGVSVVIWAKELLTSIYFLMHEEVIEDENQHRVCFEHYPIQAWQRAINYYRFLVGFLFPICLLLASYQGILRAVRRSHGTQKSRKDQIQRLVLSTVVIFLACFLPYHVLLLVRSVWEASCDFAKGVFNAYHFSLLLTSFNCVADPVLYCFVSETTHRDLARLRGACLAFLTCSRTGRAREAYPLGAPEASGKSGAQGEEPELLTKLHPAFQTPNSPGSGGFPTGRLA

With `Nc1nc(NCc2ccccc2)nc(-c2c(F)cccc2CO)n1`, the Activity index in test [1] was 5.19. In addition, the values for the log(activity) in test [2] and in test [3] were 1.15 and 0.35, respectively.
For `Nc1nc(NCCCc2ccc(Oc3ccccc3)cc2)nc(-c2ccccc2CO)n1` the same measures were 5.84, 1.19 and -0.01.
For `Nc1nc(NCCc2ccc(Oc3ccccc3)cc2)nc(-c2cc(Cl)ccc2CO)n1`, the Activity index in test [1] worked out at 5.87. Moreover, the values for the log(activity) in test [2] and in test [3] were 1.39 and -0.04, respectively.
As to `COc1ccc(-c2nc(N)nc(NCc3ccccc3)n2)c(CO)c1`, the Activity index in test [1] turned out to be 4.97. The log(activity) came to 0.46 in test [2] and 0.14 in test [3].
As for `Cc1ccccc1CNc1nc(N)nc(-c2ccccc2CO)n1`, the Activity index in test [1] worked out at 5.57. In addition, the figures for the log(activity) in test [2] and in test [3] were 0.54 and 0.33, respectively.
For `Cc1cccc(CNc2nc(N)nc(-c3ccccc3CO)n2)c1` the same measures were 5.57, 0.92 and 0.25.
For `Nc1nc(NCCc2ccccc2)nc(-c2ccccc2CO)n1` the same measures were 5.62, 0.88 and 0.24.
Taken in the same sequence, the figures for `COc1ccc(CNc2nc(N)nc(-c3ccccc3CO)n2)cc1` were 4.61, 0.78 and 0.49.
Turning to `Nc1nc(NCc2ccccc2)nc(-c2ccc(F)cc2CO)n1`, the Activity index in test [1] came to 5.46. Moreover, the log(activity) in test [2] was 0.64; in test [3], 0.24.
Consider `COc1ccccc1CNc1nc(N)nc(-c2ccccc2CO)n1`, for which the Activity index in test [1] was 5.03. For the same compound, the values for the log(activity) in test [2] and in test [3] were 0.98 and 0.06, respectively.
Taken in the same sequence, the figures for `Nc1nc(NCc2ccc(Oc3ccccc3)cc2)nc(-c2cc(Cl)ccc2CO)n1` were 5.78, 1.05 and 0.03.
Turning to `Nc1nc(NCc2ccccc2)nc(-c2c(Cl)cccc2CO)n1`, the Activity index in test [1] was determined as 5.56. Besides, the figures for the log(activity) in test [2] and in test [3] were 1.25 and -0.12, respectively.
For `Nc1nc(NCc2ccccc2)nc(-c2ccc(Cl)cc2CO)n1` the same measures were 5.87, 1.01 and 0.11.
For `Nc1nc(NCCCc2ccc(Oc3ccccc3)cc2)nc(-c2c(F)cccc2CO)n1` the same measures were 6.1, 1.15 and 0.01.
In the case of `CCOc1ccc(-c2nc(N)nc(NCc3ccccc3)n2)c(CO)c1`, in test [1], the Activity index is 5.34. The values for the log(activity) in test [2] and in test [3] were 0.87 and 0.1, respectively.
Regarding `Nc1nc(NCc2ccc(F)cc2)nc(-c2c(F)cccc2CO)n1`, the Activity index in test [1] worked out at 5.55. The log(activity) worked out at 1.01 in test [2] and 0.09 in test [3].
Taken in the same sequence, the figures for `Nc1nc(NCCc2ccccc2)nc(-c2c(F)cccc2CO)n1` were 6.13, 1.06 and 0.03.
In the case of `Nc1nc(NCc2ccccc2)nc(-c2cccc(F)c2CO)n1`, the Activity index in test [1] amounted to 4.86. In addition, the log(activity) in test [2] was 0.59; in test [3], 0.27.
Taken in the same sequence, the figures for `Cc1cccc(CNc2nc(N)nc(-c3c(F)cccc3CO)n2)c1` were 5.42, 0.84 and 0.14.
For `CC(C)Oc1ccc(-c2nc(N)nc(NCc3ccccc3)n2)c(CO)c1` the same measures were 5.74, 0.56 and 0.27.
For `Nc1nc(NCc2cccc(C(F)(F)F)c2)nc(-c2ccccc2CO)n1` the same measures were 6.07, 0.64 and 0.32.
For `COc1cccc(CNc2nc(N)nc(-c3ccccc3CO)n2)c1`, in test [1], the Activity index was determined as 5.22. For the same compound, the log(activity) in test [2] came to 0.89; in test [3], 0.23.
For `Nc1nc(NCCCCc2ccc(Oc3ccccc3)cc2)nc(-c2ccccc2CO)n1` the same measures were 5.94, 1.03 and 0.09.
Taken in the same sequence, the figures for `Nc1nc(NCc2ccc(C(F)(F)F)cc2)nc(-c2ccccc2CO)n1` were 6.1, 0.78 and 0.3.
Taken in the same sequence, the figures for `COc1cccc(-c2nc(N)nc(NCc3ccccc3)n2)c1CO` were 4.86, 0.4 and 0.3.
As for `Cc1ccc(CNc2nc(N)nc(-c3ccccc3CO)n2)cc1`, the Activity index in test [1] is 5.6. Besides, the values for the log(activity) in test [2] and in test [3] were 0.9 and 0.32, respectively.
For `Nc1nc(NCc2ccc(OC3CC3)cc2)nc(-c2ccccc2CO)n1`, in test [1], the Activity index amounted to 5.77. For the same compound, the values for the log(activity) in test [2] and in test [3] were 0.67 and 0.04, respectively.
With `Nc1nc(NCc2cccc(F)c2)nc(-c2ccccc2CO)n1`, in test [1], the Activity index amounted to 5.55. Further, the log(activity) in test [2] was found to be 0.7; in test [3], 0.33.
`Nc1nc(NCc2ccccc2C(F)(F)F)nc(-c2ccccc2CO)n1`: the Activity index in test [1] is 5.96. For the same compound, the figures for the log(activity) in test [2] and in test [3] were 0.6 and 0.31, respectively.
Taken in the same sequence, the figures for `Nc1nc(NCc2ccc(Oc3ccccc3)cc2)nc(-c2ccccc2CO)n1` were 6.14, 0.95 and 0.
Taken in the same sequence, the figures for `COc1ccc(CO)c(-c2nc(N)nc(NCc3ccccc3)n2)c1` were 4.77, 0.61 and 0.18.
On to `Nc1nc(NCc2ccccc2)nc(-c2cc(Cl)ccc2CO)n1`, for which the Activity index in test [1] worked out at 5.78. The log(activity) in test [2] came out at 1.2; in test [3] it was 0.09.
Taken in the same sequence, the figures for `Nc1nc(NCc2ccccc2F)nc(-c2c(F)cccc2CO)n1` were 5.4, 1.09 and 0.09.
Consider `Nc1nc(NCc2ccccc2)nc(-c2cc(F)ccc2CO)n1`, for which, in test [1], the Activity index came out at 5.69. For the same compound, the log(activity) in test [2] worked out at 0.91; in test [3], 0.2.
Regarding `Nc1nc(NCCCCc2ccccc2)nc(-c2c(F)cccc2CO)n1`, in test [1], the Activity index came out at 5.34. Moreover, the log(activity) in test [2] worked out at 1.24; in test [3] it was 0.06.
Taken in the same sequence, the figures for `Nc1nc(NCCCCc2ccccc2)nc(-c2cc(Cl)ccc2CO)n1` were 6.14, 1.09 and 0.06.
Taken in the same sequence, the figures for `Nc1nc(NCc2ccc(F)cc2)nc(-c2ccccc2CO)n1` were 5.42, 1.09 and 0.36.
As for `COc1ccccc1CNc1nc(N)nc(-c2c(F)cccc2CO)n1`, the Activity index in test [1] came out at 5.11. The values for the log(activity) in test [2] and in test [3] were 1.12 and -0.12, respectively.
Taken in the same sequence, the figures for `Nc1nc(Nc2ccccc2)nc(-c2ccccc2CO)n1` were 5.04, 0.72 and 0.4.
For `Nc1nc(NCCc2ccc(Oc3ccccc3)cc2)nc(-c2ccccc2CO)n1` the same measures were 5.9, 0.83 and 0.03.
Take `CNc1nc(NCc2ccccc2)nc(-c2ccccc2CO)n1`: in test [1], the Activity index stood at 5.36. In addition, the log(activity) in test [2] was found to be 0.48; in test [3] it was 0.37.
Taken in the same sequence, the figures for `CC(C)Oc1ccc(CNc2nc(N)nc(-c3ccccc3CO)n2)cc1` were 5.69, 0.53 and 0.17.
On to `Nc1nc(NCc2ccccc2Cl)nc(-c2ccccc2CO)n1`, for which the Activity index in test [1] turned out to be 5.94. Besides, the results for the log(activity) in test [2] and in test [3] were 0.64 and 0.23, respectively.
For `Nc1nc(NCCc2ccc(Oc3ccccc3)cc2)nc(-c2c(F)cccc2CO)n1` the same measures were 6.14, 1.14 and -0.06.
For `CCNc1nc(NCc2ccccc2)nc(-c2ccccc2CO)n1` the same measures were 5.34, 0.47 and 0.25.
As for `Nc1nc(NCCCc2ccccc2)nc(-c2ccccc2CO)n1`, the Activity index in test [1] worked out at 6.11. Moreover, the results for the log(activity) in test [2] and in test [3] were 0.81 and 0.08, respectively.
For `CCOc1ccc(CNc2nc(N)nc(-c3ccccc3CO)n2)cc1` the same measures were 5.57, 0.81 and -0.01.
For `Nc1nc(NCc2ccccc2F)nc(-c2ccccc2CO)n1` the same measures were 5.56, 0.98 and 0.31.
For `Nc1nc(NCc2cccc(Cl)c2)nc(-c2ccccc2CO)n1` the same measures were 5.9, 0.48 and 0.46.
